Results taken from ChEMBL document CHEMBL3616436, “Synthesis, cytotoxicity and antimicrobial activity of thiourea derivatives incorporating 3-(trifluoromethyl)phenyl moiety” (Eur J Med Chem, 2015).
pEC50: −log10 of the molar value. In brackets after ≈: the same amount, converted by molar mass. Activity calls are given as the source filed them. No cut-off for these calls is given here.

Tests used:
Staphylococcus aureus [1] = assay: Antimicrobial activity against Staphylococcus aureus ATCC 29213 after 18 hrs by twofold serial microdilution method; format: functional; details: ATCC 29213, 18 h
[2] = tested on: Mycobacterium tuberculosis; assay: Antimycobacterial activity against Mycobacterium tuberculosis H37Rv ATCC 25618; format: functional
Procedure, shortened: (§1)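 Classical test-tube successive-dilution method in Youmans' modification of Proskauer and Beck liquid medium with 10% bovine serum. Inoculum came from 14-day cultures. DMSO stock was 10 mg/mL, diluted geometrically in medium. Tubes were incubated at 37 °C. Concentrations tested were 3.1, 6.2, 12.5, 25, 50 and 100 µg/ml. MIC is the minimum concentration inhibiting growth relative to compound-free tubes.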

[3] = Cytotoxicity against BHK cells assessed as cell viability after 48 to 96 hrs by MTT assay; format: cell-based, Mesocricetus auratus; details: hamster
[4] = tested on: Mycobacterium tuberculosis; assay: Antimycobacterial activity against drug-sensitive Mycobacterium tuberculosis Spec. 192; format: functional; procedure, shortened: as §1
[5] = Cytotoxicity against bovine MDBK cells assessed as cell viability after 48 to 96 hrs by MTT assay; format: cell-based, Bos taurus; details: cattle
[6] = Antiviral activity against Bovine viral diarrhea virus 1-NADL ATCC VR-534 infected in MDBK cells assessed as protection against virus-induced cytopathogenicity after 3 to 4 days by MTT assay; format: functional, cell-based; details: Bovine viral diarrhea virus isolates and strains, ATCC VR-534, MDBK
Procedure, shortened: (§2)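 Cells seeded in 96-well plates (BHK 5x10^4, MDBK 3x10^4 cells/well), grown overnight to confluence, infected at m.o.i. 0.01 (BHK for Reo-1, MDBK for BVDV); serial compound dilutions in maintenance medium with 0.5% inactivated FBS added after 1 h; viability by MTT after 3–4 days at 37°C; EC50 for 50% protection by linear regression.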

Proteus vulgaris = assay: Antimicrobial activity against Proteus vulgaris NCTC 4635 at 400 ug after 18 hrs by disc-diffusion method; format: functional
Procedure, shortened: (§3)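 Disc diffusion on Mueller-Hinton II agar per CLSI; 9 mm paper discs loaded with 400 µg compound from DMSO solution, dried, placed on agar; growth inhibition zone diameter read after 18 h at 35°C.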

Human alphaherpesvirus 1 = assay: Antiviral activity against Human herpesvirus 1 KOS ATCC VR-1493 infected in African green monkey Vero 76 cells assessed as reduction of virus-plaque formation after 3 days by crystal violet staining; format: functional, organism-based; details: Human alphaherpesvirus 1, KOS ATCC VR1493, Vero, 72 h
Procedure, shortened: (§4)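 Plaque reduction: Vero-76 at 2x10^5 cells/well grown to confluent monolayers, infected 2 h at 50–100 PFU/well; after removing unadsorbed virus, overlay of D-MEM, 1% inactivated FBS, 0.75% methylcellulose with or without serial compound dilutions; 3 days at 37°C, fixed and stained with crystal violet in 50% ethanol, plaques counted; EC50 by linear regression.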

Staphylococcus aureus [7] = assay: Antimicrobial activity against Staphylococcus aureus ATCC 25923 after 18 hrs by twofold serial microdilution method; format: functional; details: ATCC 25923, 18 h
[8] = tested on: Vesicular stomatitis virus; assay: Antiviral activity against Vesicular stomatitis virus ATCC VR 1540 infected in African green monkey Vero 76 cells assessed as reduction of virus-plaque formation after 2 days by crystal violet staining; format: functional, organism-based; details: ATCC VR 1540, Vero, 48 h
Yellow fever virus = assay: Antiviral activity against Yellow fever virus 17D infected in BHK cells assessed as protection against virus-induced cytopathogenicity after 3 to 4 days by MTT assay; format: functional, cell-based
Staphylococcus aureus [9] = assay: Antimicrobial activity against Staphylococcus aureus NCTC 4163 after 18 hrs by twofold serial microdilution method; format: functional; details: NCTC 4163, 18 h
[10] = tested on: Staphylococcus epidermidis; assay: Antimicrobial activity against Staphylococcus epidermidis ATCC 12228 at 400 ug after 18 hrs by disc-diffusion method; format: functional; details: ATCC 12228, 18 h, read-out: IZ; procedure, shortened: as §3
Enterococcus faecalis = assay: Antimicrobial activity against Enterococcus faecalis ATCC 29212 at 400 ug after 18 hrs by disc-diffusion method; format: functional; procedure, shortened: as §3
Staphylococcus aureus [11] = assay: Antimicrobial activity against Staphylococcus aureus NCTC 4163 at 400 ug after 18 hrs by disc-diffusion method; format: functional; details: NCTC 4163, 18 h, read-out: IZ; procedure, shortened: as §3
Staphylococcus aureus [12] = assay: Antimicrobial activity against Staphylococcus aureus ATCC 29213 at 400 ug after 18 hrs by disc-diffusion method; format: functional; details: ATCC 29213, 18 h, read-out: IZ; procedure, shortened: as §3
[13] = Cytotoxicity against African green monkey Vero 76 cells assessed as cell viability after 48 to 96 hrs by crystal violet staining; format: cell-based; details: chlorocebus sabaeus
CCRF-SB = assay: Cytotoxicity against human CCRF-SB cells after 96 hrs by MTT assay; format: functional
Procedure, shortened: (§5)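 Leukaemia/lymphoma lines seeded at 1×10^5 cells/ml in RPMI-1640 with 10% FCS and penicillin/streptomycin; incubated with serial dilutions at 37°C, 5% CO2; viability by MTT after 96 h; value is concentration reducing proliferation by 50%, with untreated controls undergoing at least three rounds of multiplication.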

Staphylococcus aureus [14] = assay: Antimicrobial activity against Staphylococcus aureus ATCC 6538 at 400 ug after 18 hrs by disc-diffusion method; format: functional; details: ATCC 6538, 18 h, read-out: IZ; procedure, shortened: as §3
[15] = tested on: Mammalian orthoreovirus 1; assay: Antiviral activity against Reovirus type-1 ATCC VR-214 infected in BHK cells assessed as protection against virus-induced cytopathogenicity after 3 to 4 days by MTT assay; format: functional, cell-based; details: Mammalian orthoreovirus 1, ATCC VR-214, BHK; procedure, shortened: as §2
[16] = tested on: Staphylococcus epidermidis; assay: Antimicrobial activity against Staphylococcus epidermidis ATCC 12228 after 18 hrs by twofold serial microdilution method; format: functional; details: ATCC 12228, 18 h
Bacillus subtilis = assay: Antimicrobial activity against Bacillus subtilis ATCC 6633 at 400 ug after 18 hrs by disc-diffusion method; format: functional; details: ATCC 6633, 18 h, read-out: IZ; procedure, shortened: as §3
Vaccinia virus = assay: Antiviral activity against Human Vaccinia virus ATCC VR-1549 infected in African green monkey Vero 76 cells assessed as reduction of virus-plaque formation after 3 days by crystal violet staining; format: functional, organism-based; details: Orthopoxvirus vaccinia, ATCC VR-1549, Vero, 72 h
[17] = Cytotoxicity against human MT4 cells; format: cell-based
Coxsackievirus B5 = assay: Antiviral activity against Human coxsackievirus B5 ATCC VR-29 infected in African green monkey Vero 76 cells assessed as reduction of virus-plaque formation after 3 days by crystal violet staining; format: functional, organism-based; details: Enterovirus B, ATCC VR-29, Vero, 72 h; procedure, shortened: as §4
WIL2-NS = assay: Cytotoxicity against human WIL2-NS cells after 96 hrs by MTT assay; format: functional; procedure, shortened: as §5
[18] = tested on: Staphylococcus epidermidis; assay: Antimicrobial activity against Staphylococcus epidermidis ATCC 35984 at 400 ug after 18 hrs by disc-diffusion method; format: functional; details: ATCC 35984, 18 h, read-out: IZ; procedure, shortened: as §3
Poliovirus 1 = assay: Antiviral activity against Poliovirus type 1 ATCC VR-1562 infected in African green monkey Vero 76 cells assessed as reduction of virus-plaque formation after 2 days by crystal violet staining; format: functional, organism-based; details: Enterovirus C, ATCC VR-1562, Vero, 48 h
Staphylococcus aureus [19] = assay: Antimicrobial activity against Staphylococcus aureus ATCC 6538 after 18 hrs by twofold serial microdilution method; format: functional; details: ATCC 6538, 18 h
CCRF-CEM = assay: Cytotoxicity against human CCRF-CEM cells after 96 hrs by MTT assay; format: functional; procedure, shortened: as §5
Staphylococcus aureus [20] = assay: Antimicrobial activity against Staphylococcus aureus ATCC 25923 at 400 ug after 18 hrs by disc-diffusion method; format: functional; details: ATCC 25923, 18 h, read-out: IZ; procedure, shortened: as §3
Micrococcus luteus [21] = assay: Antimicrobial activity against Micrococcus luteus ATCC 9341 at 400 ug after 18 hrs by disc-diffusion method; format: functional; details: ATCC 9341, 18 h, read-out: IZ; procedure, shortened: as §3
[22] = tested on: Staphylococcus epidermidis; assay: Antimicrobial activity against Staphylococcus epidermidis ATCC 35984 after 18 hrs by twofold serial microdilution method; format: functional; details: ATCC 35984, 18 h
[23] = tested on: Human immunodeficiency virus 1; assay: Antiviral activity against HIV1 3B infected in human MT4 cells assessed as protection against virus-induced cytopathogenicity by MTT assay; format: functional, organism-based; details: Human immunodeficiency virus 1, 3B
Bacillus cereus = assay: Antimicrobial activity against Bacillus cereus ATCC 11778 at 400 ug after 18 hrs by disc-diffusion method; format: functional; details: ATCC 11778, 18 h, read-out: IZ; procedure, shortened: as §3
Enterococcus hirae = assay: Antimicrobial activity against Enterococcus hirae ATCC 10541 at 400 ug after 18 hrs by disc-diffusion method; format: functional; procedure, shortened: as §3
Micrococcus luteus [24] = assay: Antimicrobial activity against Micrococcus luteus ATCC 10240 at 400 ug after 18 hrs by disc-diffusion method; format: functional; details: ATCC 10240, 18 h, read-out: IZ; procedure, shortened: as §3

Row | Compound | MIC (Staphylococcus aureus [1]) [µg/mL] | MIC [2] [µg/mL] | CC50 [3] [µM] | MIC [4] [µg/mL] | CC50 [5] [µM] | pEC50 [6] | inhibition zone (IZ) (Proteus vulgaris) | pEC50 (Human alphaherpesvirus 1) | MIC (Staphylococcus aureus [7]) [µg/mL] | pEC50 [8] | pEC50 (Yellow fever virus) | MIC (Staphylococcus aureus [9]) [µg/mL] | zone of inhibition at 400 µg/disc [10] [mm] | inhibition zone (IZ) (Enterococcus faecalis) | zone of inhibition at 400 µg/disc (Staphylococcus aureus [11]) [mm] | zone of inhibition at 400 µg/disc (Staphylococcus aureus [12]) [mm] | CC50 [13] [µM] | CC50 (CCRF-SB) [µM] | zone of inhibition at 400 µg/disc (Staphylococcus aureus [14]) [mm] | pEC50 [15] | also measured
1 | O=[N+]([O-])c1ccc(NC(=S)Nc2cccc(C(F)(F)F)c2)cc1 | 64 (≈ 188 µM) | 50 (≈ 146 µM) | 9.5 | > 100 | 10 | < 5.00 | inactive | < 5.00 | 128 (≈ 375 µM) | < 5.00 | < 5.02 | 128 (≈ 375 µM) | 13 | inactive | 16 | 16 | 10 | 8.2 | 15 | < 5.02 | MIC [16]: 64 µg/mL (≈ 188 µM); zone of inhibition at 400 µg/disc (Bacillus subtilis): 15 mm; pEC50 (Vaccinia virus): < 5.00; CC50 [17]: 9.2 µM; pEC50 (Coxsackievirus B5): < 5.00; CC50 (WIL2-NS): 9.4 µM; zone of inhibition at 400 µg/disc [18]: 12 mm; pEC50 (Poliovirus 1): < 5.00; MIC (Staphylococcus aureus [19]): 64 µg/mL (≈ 188 µM); CC50 (CCRF-CEM): 8.7 µM; zone of inhibition at 400 µg/disc (Staphylococcus aureus [20]): 20 mm; zone of inhibition at 400 µg/disc (Micrococcus luteus [21]): 13 mm; MIC [22]: 64 µg/mL (≈ 188 µM); pEC50 [23]: < 5.04; zone of inhibition at 400 µg/disc (Bacillus cereus): 15 mm; zone of inhibition at 400 µg/disc (Enterococcus hirae; ATCC 10541, 18 h, read-out: IZ): 13 mm; zone of inhibition at 400 µg/disc (Micrococcus luteus [24]): 13 mm
2 | N#Cc1ccc(NC(=S)Nc2cccc(C(F)(F)F)c2)cc1 | 64 (≈ 199 µM) | > 100 | 9.5 | > 100 | 10 | < 5.00 | inactive | < 5.00 | 64 (≈ 199 µM) | < 5.00 | < 5.02 | 128 (≈ 398 µM) | 18 | inactive | 20 | 18 | 10 | 8.3 | 22 | < 5.02 | MIC [16]: 64 µg/mL (≈ 199 µM); zone of inhibition at 400 µg/disc (Bacillus subtilis): 19 mm; pEC50 (Vaccinia virus): < 5.00; CC50 [17]: 7 µM; pEC50 (Coxsackievirus B5): < 5.00; CC50 (WIL2-NS): 9.2 µM; zone of inhibition at 400 µg/disc [18]: 20 mm; pEC50 (Poliovirus 1): < 5.00; MIC (Staphylococcus aureus [19]): 64 µg/mL (≈ 199 µM); CC50 (CCRF-CEM): 8.7 µM; zone of inhibition at 400 µg/disc (Staphylococcus aureus [20]): 19 mm; zone of inhibition at 400 µg/disc (Micrococcus luteus [21]): 18 mm; MIC [22]: 64 µg/mL (≈ 199 µM); pEC50 [23]: < 5.15; zone of inhibition at 400 µg/disc (Bacillus cereus): 19 mm; inhibition zone (IZ) (Enterococcus hirae): inactive; zone of inhibition at 400 µg/disc (Micrococcus luteus [24]): 16 mm
